From PubChem BioAssay
Sampled rows, rich in hits. Any-hit rate of the full collection: about 2.2%.
CAL PDZ FP-1: inhibitors of human CAL PDZ peptide binding; Q9HD26; AID 504414; inhibition, % at 20 µM; hit rate 0.02% among 330,000; purified CAL PDZ, TMR-peptide fluorescence polarization, 1 h;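 active = highest replicate inhibition of at least 40%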;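 also: plate controls were DMSO neutral control wells for no effect and unlabeled competitor peptide control wells for full effect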
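Read-out basis: mP drop reported as inhibition | Assay system: Tagged CAL PDZ protein CerCALP, purified | Benchmarks: Unlabelled peptide for full inhibition, DMSO wells as neutral | Schedule: 1 h incubation at room temperature before polarization reading | Buffer or medium: Sodium phosphate/NaCl buffer pH 7.4 with TCEP, IgG, Thesit | Doses: Single point, 20 µM | Measured by: Fluorescence polarization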
CAL PDZ FP-2: CAL PDZ (human) peptide binding inhibition; AID 602252; inhibition, % at 24.9 µM; Q9HD26; purified CAL PDZ, TMR-peptide fluorescence polarization, 1 h; hit rate 0.92% among 300,000;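 active = mean inhibition of at least 30% with at least half of replicates also reaching 30%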;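 also: 0% = DMSO neutral control and 100% = excess unlabeled competitor peptide PRC23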
DYRK1A inh: Dyrk1A (rat) kinase inhibition | Q63470 | ADP-Glo luminescence, NFATc1 peptide | inhibition, % at 12.5 µM | hit rate 0.43% among 310,000 | AID 504441; in the data active = inhibition above about 50%;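 also: plate controls were vehicle with enzyme for no effect and no enzyme for full effect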
Rtt109 HAT inh: blocks Candida albicans Rtt109/Vps75 acetyltransferase activity | inhibition, % at 34.9 µM | hit rate 0.16% among 330,000 | purified Rtt109/Vps75, ThioGlo CoA-SH fluorescence, 4 h | Q5AAJ8 | AID 540336;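 active = inhibition of at least 50% in every replicate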
Target sequence (Q5AAJ8 whole entry, looked up): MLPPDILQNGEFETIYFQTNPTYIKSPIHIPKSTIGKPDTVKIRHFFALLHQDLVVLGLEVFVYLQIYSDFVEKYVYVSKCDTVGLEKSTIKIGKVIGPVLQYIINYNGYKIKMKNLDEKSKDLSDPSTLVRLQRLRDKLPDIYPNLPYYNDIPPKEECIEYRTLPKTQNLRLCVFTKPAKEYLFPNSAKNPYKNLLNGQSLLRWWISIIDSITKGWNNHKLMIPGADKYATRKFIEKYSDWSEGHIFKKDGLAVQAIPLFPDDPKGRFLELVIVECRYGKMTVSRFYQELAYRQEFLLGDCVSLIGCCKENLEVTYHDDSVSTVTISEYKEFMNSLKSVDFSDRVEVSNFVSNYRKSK
CDK5 inh: blocks human CDK5/p35 kinase activity | Recombinant CDK5/p35, ADP-Glo luminescence, 60 min | inhibition, % at 10 µM | hit rate 0.01% among 330,000;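 active = highest replicate inhibition of at least 50% and at least 75% of replicates reaching 50%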;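 also: plate controls were DMSO neutral control for no effect and GW8510 at 10 µM for full effect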
dFosB act: mouse delta FosB homodimer activation; AID 493131; purified delta FosB, TAMRA-CDK5 oligo fluorescence polarization; percent of positive-control signal above neutral wells; activation, % at 25 µM; P13346; hit rate 0.99% among 340,000;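 active = mean activation above about 17%, with every replicate also reaching it, limit read from the data, passing the limit was not always enough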
Target sequence (P13346 whole entry, looked up): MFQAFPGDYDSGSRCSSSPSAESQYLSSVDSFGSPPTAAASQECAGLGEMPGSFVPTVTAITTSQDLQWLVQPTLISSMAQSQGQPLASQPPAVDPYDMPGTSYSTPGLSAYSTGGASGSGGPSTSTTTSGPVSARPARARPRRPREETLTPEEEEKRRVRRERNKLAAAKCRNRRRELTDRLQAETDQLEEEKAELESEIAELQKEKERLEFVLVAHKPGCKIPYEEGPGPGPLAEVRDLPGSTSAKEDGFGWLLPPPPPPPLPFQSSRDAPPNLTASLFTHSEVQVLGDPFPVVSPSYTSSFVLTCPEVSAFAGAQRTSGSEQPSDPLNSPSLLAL
Active calls of the source: *.

Fc1cccc(F)c1-c1nc(-c2ccc(Cl)cc2)no1 was read as CAL PDZ FP-1 -0.6, CAL PDZ FP-2 2.1, DYRK1A inh 1.8, Rtt109 HAT inh -22.4, CDK5 inh -0.4 and dFosB act 5.7.
O=C1N[C@@H](Cc2ccccc2)C(=O)N2[C@H]1C[C@H]1c3ccccc3N(OOSc3ccccc3)[C@H]12 was read as CAL PDZ FP-1 -2.3, CAL PDZ FP-2 -0.1, Rtt109 HAT inh -1.9, CDK5 inh -1.3 and dFosB act -7.6.
`COc1cc2c(cc1OC)C13CCN4CC5=CCOC(CC(=O)O)C(C5CC41)C3N2` (stereo unspecified) gave CAL PDZ FP-1 -0.4, CAL PDZ FP-2 -1.8, DYRK1A inh -1.2, Rtt109 HAT inh -5.2, CDK5 inh 0.4 and dFosB act -5.7.
`O=c1[nH]cc(COCC(F)(F)C(F)(F)C(F)(F)F)c(=O)[nH]1` gave CAL PDZ FP-1 -2.6, CAL PDZ FP-2 -2.6, DYRK1A inh -1.4, Rtt109 HAT inh -1.0, CDK5 inh 0.2 and dFosB act 2.7.
CCn1c(O)c(C=Nc2ccc(N3CCOCC3)c(Br)c2)c(=O)n(CC)c1=S was read as CAL PDZ FP-1 0.0, DYRK1A inh 0.3, Rtt109 HAT inh -20.0, CDK5 inh -1.1 and dFosB act 23.6*.
For Cc1ccnc(NC(=O)CCCc2ccc(N(CCCl)CCCl)cc2)n1 the results were CAL PDZ FP-1 14.6, CAL PDZ FP-2 51.2*, DYRK1A inh 1.5, Rtt109 HAT inh -1.5, CDK5 inh 1.0 and dFosB act -1.2.
For O=C(c1c[nH]cc1-c1ccccc1)c1cccc2ccccc12 the results were CAL PDZ FP-1 -0.1, CAL PDZ FP-2 -1.7, DYRK1A inh -1.5, Rtt109 HAT inh 3.7, CDK5 inh -0.9 and dFosB act -2.0.
Screening O=C(O)c1cccc2c1NC(C(=O)O)C1CC(Sc3ccccc3[N+](=O)[O-])C(Cl)C21 (stereo unspecified) returned CAL PDZ FP-1 1.8, CAL PDZ FP-2 8.4, DYRK1A inh 9.1, Rtt109 HAT inh 59.7*, CDK5 inh -1.7 and dFosB act -13.1.
Screening CN(c1ccccc1)P(=O)(N1CC1)N1CC1 returned CAL PDZ FP-1 0.3, CAL PDZ FP-2 1.7, DYRK1A inh -1.8, Rtt109 HAT inh 11.6, CDK5 inh 0.8 and dFosB act -4.9.
`CCCC[N+]12CCC(CC1)C(=C(c1ccccc1)c1ccccc1)C2` gave CAL PDZ FP-1 0.3, CAL PDZ FP-2 -5.1, DYRK1A inh 3.2, Rtt109 HAT inh -1.6, CDK5 inh -0.3 and dFosB act 3.7.
Screening O=C(CCN1CCOCC1)NCC(=O)Nc1ccc(Br)cc1C(=O)c1ccccc1 returned CAL PDZ FP-1 -2.4, CAL PDZ FP-2 35.6*, DYRK1A inh -3.6, Rtt109 HAT inh -6.4, CDK5 inh -1.9 and dFosB act -4.5.
`CC(=O)c1ccc2c(c1)C1C(Cl)C(Sc3ccccc3[N+](=O)[O-])CC1C(C(=O)O)N2` (stereo unspecified) gave CAL PDZ FP-1 0.2, CAL PDZ FP-2 -4.6, DYRK1A inh 15.2, Rtt109 HAT inh -0.6, CDK5 inh 4.1 and dFosB act -15.5.
Screening O=C(c1ccc2c(c1)OCO2)C1CCCN(CC2CCCCC2)C1 (stereo unspecified) returned CAL PDZ FP-1 -1.5, CAL PDZ FP-2 78.4*, DYRK1A inh 1.5, Rtt109 HAT inh -6.0, CDK5 inh -0.1 and dFosB act -5.8.
Screening CCn1c(O)c(/C=N/NC(=O)c2ccccc2)c(=O)[nH]c1=S returned CAL PDZ FP-1 -0.3, CAL PDZ FP-2 74.2*, DYRK1A inh -2.9, Rtt109 HAT inh -2.2, CDK5 inh 0.5 and dFosB act 0.8.
For CC1CN(O)C2CCc3nonc3C12O (stereo unspecified) the results were CAL PDZ FP-1 -1.0, CAL PDZ FP-2 0.9, DYRK1A inh 5.7, Rtt109 HAT inh 4.0, CDK5 inh -1.3 and dFosB act 16.2*.
Screening COc1ccc(Cn2c(O)c(/C=N/NC(=O)c3ccccc3)c(=O)[nH]c2=O)cc1 returned CAL PDZ FP-1 -2.2, CAL PDZ FP-2 -5.5, DYRK1A inh -1.7, Rtt109 HAT inh 11.4, CDK5 inh 0.9 and dFosB act -1.6.
`CCN1/C(=C\C=C\C2=[N+](CC)c3ccccc3C2(C)C)C(C)(C)c2ccccc21` gave CAL PDZ FP-1 -42.0, CAL PDZ FP-2 -67.6, DYRK1A inh 15.4, Rtt109 HAT inh -3.7, CDK5 inh 23.7 and dFosB act 52.5*.
`c1ccc2c(c1)[IH]c1ccccc1-2` gave CAL PDZ FP-1 -5.7, DYRK1A inh 21.6, Rtt109 HAT inh -8.9, CDK5 inh 2.1 and dFosB act 32.8*.
Screening COc1cc2c(cc1O)C[C@H]1NCCc3cc4c(c-2c31)OCO4 returned CAL PDZ FP-1 -0.9, CAL PDZ FP-2 0.9, DYRK1A inh 72.3*, Rtt109 HAT inh -2.8, CDK5 inh 3.6 and dFosB act 24.4*.
For COC(=O)CC(=O)c1ccc2c(c1)OCO2 the results were CAL PDZ FP-1 -0.5, CAL PDZ FP-2 -3.2, DYRK1A inh -10.4, Rtt109 HAT inh -10.1, CDK5 inh 1.0 and dFosB act 3.6.
Screening c1ccc2c(c1)-c1cccc3cccc-2c13 returned CAL PDZ FP-1 -0.7, CAL PDZ FP-2 -3.0, DYRK1A inh -8.3, Rtt109 HAT inh 0.3, CDK5 inh -1.0 and dFosB act -3.0.
Screening O=C(CN1CCCCC1)NCC(=O)Nc1ccc(Br)cc1C(=O)c1ccccc1 returned CAL PDZ FP-1 -0.6, CAL PDZ FP-2 -7.4, DYRK1A inh 1.2, Rtt109 HAT inh -4.9, CDK5 inh 0.5 and dFosB act -6.9.
C[N+]1(CC2COC(c3ccco3)O2)CCCCC1 (stereo unspecified) was read as CAL PDZ FP-1 -0.7, CAL PDZ FP-2 -0.6, DYRK1A inh 0.2, CDK5 inh 0.4 and dFosB act 2.1.
CC(=O)O[C@@H]1CC[C@]2(C)C3CC[C@]4(C)C(=O)[C@H](O)CC4C3[C@@H](OC(C)=O)C[C@H]2C1 (stereo partly specified) was read as CAL PDZ FP-1 -1.1, CAL PDZ FP-2 78.1*, DYRK1A inh 4.9, Rtt109 HAT inh -4.3, CDK5 inh -1.7 and dFosB act 8.4.
For N#CCCn1cc(C(=O)NCc2ccccc2)c(-c2ccc3c(c2)OCCO3)n1 the results were CAL PDZ FP-1 4.4, CAL PDZ FP-2 46.8*, DYRK1A inh 2.0, Rtt109 HAT inh -4.4, CDK5 inh -1.3 and dFosB act -18.1.
CC(C)(C)C(=O)Nc1ccc(S(=O)(=O)N2CC3CC(C2)c2cccc(=O)n2C3)cc1 (stereo unspecified) was read as CAL PDZ FP-1 -0.6, Rtt109 HAT inh -0.5, CDK5 inh -4.1 and dFosB act -10.9.
`Cc1cc(C(=O)N2CCC3(CC2)OCCO3)no1` gave CAL PDZ FP-1 -1.0, CAL PDZ FP-2 -1.6, Rtt109 HAT inh 8.2, CDK5 inh -0.5 and dFosB act -1.8.
